For one experiment, the system named is DU-145. In words: Cytotoxicity against human DU145 cells assessed as growth inhibition after 96 hrs by SRB assay. The following applies: Homo sapiens, DU-145, 96 h. The format is functional, cell-based. Background: The SRB assay estimates cell density from bound dye.
For another experiment, the system named is LNCaP. In words: Cytotoxicity against human LNCAP cells assessed as growth inhibition after 96 hrs by SRB assay. The format is functional, cell-based. Put shortly:
(§1)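 Plated at 1000–5000 cells/well depending on growth rate and treated with graded compound concentrations for 96 h, three to five replicates. Cell number was measured by SRB: 10% TCA fixation, 0.4% SRB staining, absorbance at 540 nm. IC50 relative to untreated control came from a nonlinear regression fit.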

Experiment [1] concerns PC-3. In words: Cell cycle arrest in human PC3 cells assessed as accumulation at G2/M phase after 24 hrs by propidium iodide staining based FACS analysis (reference value: 18%). The format is functional. For orientation: Flow cytometry measures light scatter and fluorescence of single cells or particles in a stream.
The nature of experiment [2]: Cytotoxicity against human WM164 cells assessed as growth inhibition after 48 hrs by SRB assay. The format is functional, cell-based. The following applies: WM164, 48 h. The method in brief: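 Melanoma cells from ATCC, grown in DMEM with 10% FBS at 37°C under 5% CO2. Seeded at 1000–5000 cells/well according to growth rate and exposed to a range of compound concentrations for 48 h, in three to five replicates. Cells were fixed with 10% TCA, stained with 0.4% SRB and read at 540 nm. IC50 (50% growth inhibition versus untreated control) was taken from nonlinear regression of % survival against concentration.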

Experiment [3] is described as follows: Cytotoxicity against human MDA-MB-435/LCC6MDR1 cells assessed as growth inhibition after 48 hrs by SRB assay. The format is functional, cell-based, MDA-MB-435/LCC6 MDR1. The following applies: Homo sapiens, MDA-MB-435/LCC6 MDR1, 48 h.
The next experiment has as its system MDA-MB-435. In words: Cytotoxicity against human MDA-MB-435 cells assessed as growth inhibition after 48 hrs by SRB assay. The format is functional, cell-based. The following applies: MDA-MB-435, 48 h.
For another experiment, the system named is A-375. In words: Cytotoxicity against human A375 cells assessed as growth inhibition after 48 hrs by SRB assay. The format is functional, cell-based. Conditions: A-375, 48 h. Put shortly: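 Melanoma cells from ATCC, grown in DMEM with 10% FBS at 37°C under 5% CO2. Seeded at 1000–5000 cells/well according to growth rate and exposed to a range of compound concentrations for 48 h, in three to five replicates. Cells were fixed with 10% TCA, stained with 0.4% SRB and read at 540 nm.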

The test system of experiment [4] is PC-3. In words: Cytotoxicity against human PC3 cells assessed as growth inhibition after 96 hrs by SRB assay. The format is functional, cell-based. The following applies: PC-3, 96 h. The method in brief: as §1
Another experiment relates to PPC-1. In words: Cytotoxicity against human PPC1 cells assessed as growth inhibition after 96 hrs by SRB assay. The following applies: PPC-1, 96 h. The format is functional, cell-based. Put shortly: as §1
For another experiment, the species on record is Bos taurus. In words: Competitive binding affinity to bovine brain tubulin after 1 hr by mass spectrometry binding assay in presence of colchicine. The format is tissue-based.
The next experiment addresses Tubulin (Sus scrofa) (UniProt P02554+P02550). In words: Inhibition of pig brain tubulin polymerization measured every 1 min for 40 mins by microplate reader analysis. The method in brief:
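Polymerization was followed with a fluorescence-enhanced tubulin polymerization assay kit.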

Experiment [5] can be described thus: Resistance index, ratio of IC50 for human MDA-MB-435/LCC6 MDR1 cells to IC50 for human MDA-MB-435 cells. The format is functional.

Active and inactive are the calls of the source. No cut-off for these calls is given here.

Chain of Tubulin (Sus scrofa) (P02550 whole entry, looked up): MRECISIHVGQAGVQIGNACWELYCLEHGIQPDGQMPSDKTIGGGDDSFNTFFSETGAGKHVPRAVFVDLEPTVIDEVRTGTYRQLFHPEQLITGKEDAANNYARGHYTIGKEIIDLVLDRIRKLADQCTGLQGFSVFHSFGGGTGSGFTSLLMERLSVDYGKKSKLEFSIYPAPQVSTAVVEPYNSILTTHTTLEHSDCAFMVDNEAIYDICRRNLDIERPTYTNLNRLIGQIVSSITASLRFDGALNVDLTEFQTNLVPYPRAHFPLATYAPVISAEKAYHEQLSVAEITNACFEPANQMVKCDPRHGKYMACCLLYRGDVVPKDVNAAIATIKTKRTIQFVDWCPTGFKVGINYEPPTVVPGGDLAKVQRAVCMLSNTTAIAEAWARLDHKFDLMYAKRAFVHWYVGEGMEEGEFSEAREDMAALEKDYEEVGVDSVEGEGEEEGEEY
Chain of Tubulin (Sus scrofa) (P02554 whole entry, looked up): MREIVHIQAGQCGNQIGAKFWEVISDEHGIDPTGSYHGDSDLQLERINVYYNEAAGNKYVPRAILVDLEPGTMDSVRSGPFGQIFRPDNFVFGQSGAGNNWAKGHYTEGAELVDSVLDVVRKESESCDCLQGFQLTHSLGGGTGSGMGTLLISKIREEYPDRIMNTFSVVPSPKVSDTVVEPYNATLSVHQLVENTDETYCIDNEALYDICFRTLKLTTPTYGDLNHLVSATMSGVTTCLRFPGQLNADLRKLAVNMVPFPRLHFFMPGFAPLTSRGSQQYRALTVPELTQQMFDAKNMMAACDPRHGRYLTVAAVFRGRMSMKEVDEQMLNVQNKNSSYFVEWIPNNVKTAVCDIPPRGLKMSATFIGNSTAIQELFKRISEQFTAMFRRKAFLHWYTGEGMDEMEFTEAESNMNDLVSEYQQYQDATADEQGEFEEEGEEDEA

What is called IC50 is the point on the concentration scale where inhibition reaches its midpoint. Take `CCn1cc(-c2ccccc2)nc1C(=O)c1cc(OC)c(OC)c(OC)c1`: the IC50 in the experiment with DU-145 is 66 nM; in the experiment with LNCaP it was 29 nM; in experiment [2] it was 16 nM; in experiment [3], 33 nM; in the experiment on MDA-MB-435, 26 nM; in the experiment on A-375 it was 28 nM. In the experiment on PC-3 [4], the IC50 was determined as 25 nM. The Activity result was “Dose-dependent effect” with PC-3 [1] and “<=70%” with PC-3 [1] (record 2).
In the case of `CCc1ccc(-c2nc(C(=O)c3cc(OC)c(OC)c(OC)c3)c[nH]2)cc1`, the IC50 with DU-145 was 25 nM; in [3], 27 nM; in the experiment with PPC-1, 15 nM; with MDA-MB-435, 25 nM; in the experiment with A-375, 14 nM; with PC-3 [4], 13 nM. The Activity entry in the experiment on PC-3 [1] was “Dose-dependent effect”; in the experiment on PC-3 [1] (record 2) it was “<=70%”.
Consider `COc1cc(C(=O)c2nc(-c3ccccc3)cn2-c2ccccn2)cc(OC)c1OC`, for which the IC50 in the experiment with DU-145 was determined as 37 nM; with LNCaP, 20 nM; in [2], 6 nM; in [3], 15 nM; in the experiment with PPC-1, 8 nM; in the experiment with MDA-MB-435, 11 nM. The IC50 in the experiment with A-375 was found to be 14 nM. For the same molecule, the result in the experiment listed under Bos taurus was Active.
`COc1cc(C(=O)c2nc(-c3ccccc3)c[nH]2)cc(OC)c1OC`: the half-maximal inhibitory concentration (IC50) with DU-145 worked out at 22 nM; in the experiment with LNCaP it was 6 nM; in experiment [2], 14 nM; in [3], 11 nM; in the experiment with PPC-1, 13 nM; with MDA-MB-435, 24 nM. For the same molecule, the IC50 was 9 nM in the experiment with A-375 and 14 nM in the experiment with PC-3 [4]. On Tubulin (Sus scrofa), the inhibition result is “Active”. Further, the Activity result with PC-3 [1] is “Dose-dependent effect”; in the experiment on PC-3 [1] (record 2) it was “<=70%”. Also, in experiment [5], the “Ratio IC50” value was 0.5. The result in the experiment listed under Bos taurus was Active.
As to `COc1cc(C(=O)c2nc(-c3ccccc3)cn2C2CCCC2)cc(OC)c1OC`, the IC50 with DU-145 came to 167 nM; in the experiment on LNCaP, 51 nM; in [2] it was 56 nM; in experiment [3], 161 nM; in the experiment on PPC-1, 63 nM; in the experiment with MDA-MB-435, 134 nM. For the same molecule, the figures for the IC50 in the experiment with A-375 and with PC-3 [4] were 135 nM and 56 nM, respectively.
Take `COc1cc(C(=O)c2nc(-c3ccc(F)cc3)c[nH]2)cc(OC)c1OC`: the IC50 with DU-145 turned out to be 353 nM; in the experiment on LNCaP, 114 nM; in experiment [2], 298 nM; in experiment [3], 263 nM; in the experiment on PPC-1, 134 nM; with MDA-MB-435, 320 nM. In addition, the IC50 with A-375 was found to be 197 nM; in the experiment with PC-3 [4], 196 nM.
On to `O=C(c1ccc(Br)cc1)c1nc(-c2ccc(Br)cc2)c[nH]1`, for which the IC50 worked out at 25500 nM with DU-145; 16900 nM with LNCaP; 26300 nM in experiment [2]; 17800 nM in [3]; 13200 nM with PPC-1; 14400 nM with MDA-MB-435. Also, the IC50 was determined as 25000 nM in the experiment on A-375 and 18900 nM in the experiment on PC-3 [4].
In the case of `COc1cc(C(=O)c2nc(-c3ccc(C(F)(F)F)cc3)c[nH]2)cc(OC)c1OC`, the IC50 in the experiment on DU-145 was found to be 210 nM; in the experiment with LNCaP, 47 nM; in experiment [2], 143 nM; in experiment [3], 175 nM; in the experiment with PPC-1 it was 74 nM; with MDA-MB-435 it was 120 nM. Besides, the values for the 50% inhibitory concentration (IC50) with A-375 and with PC-3 [4] were 123 nM and 93 nM, respectively. In addition, the “Ratio IC50” value in experiment [5] was 0.8.
Consider `O=C(c1ccc(Cl)cc1)c1nc(-c2ccc(Cl)cc2)c[nH]1`, for which the IC50 (in the experiment with DU-145; in the experiment on LNCaP; in [2]; in experiment [3]; with PPC-1; in the experiment with MDA-MB-435) was greater than 50000 nM in each case. The figures for the 50% inhibitory concentration (IC50) in the experiment on A-375 and with PC-3 [4] were 35700 nM and greater than 50000 nM, respectively.
In the case of `COc1cc(-c2c[nH]c(C(=O)c3ccccc3)n2)cc(OC)c1OC`, the IC50 with DU-145 came out at 1300 nM; in the experiment with LNCaP, 195 nM; in [2], 1270 nM; in experiment [3], 5770 nM; in the experiment with PPC-1, 408 nM; in the experiment on MDA-MB-435, 4610 nM. Further, the IC50 amounted to 1020 nM in the experiment on A-375 and 632 nM in the experiment with PC-3 [4].
With `COc1cc(C(=O)c2nc(-c3ccc(Br)cc3)c[nH]2)cc(OC)c1OC`, the half-maximal inhibitory concentration (IC50) in the experiment on DU-145 was determined as 66 nM; in the experiment on LNCaP it was 15 nM; in [2], 31 nM; in experiment [3] it was 43 nM; in the experiment on MDA-MB-435, 58 nM; in the experiment on A-375, 29 nM. The IC50 with PC-3 [4] is 33 nM. Further, the figures for the Activity result in the experiment with PC-3 [1] and in the experiment on PC-3 [1] (record 2) were “Dose-dependent effect” and “<=70%”, respectively.
As for `COc1cc(C(=O)c2nc(-c3ccccc3)cn2C)cc(OC)c1OC`, the half-inhibitory concentration (IC50) in the experiment on DU-145 is 26 nM; in experiment [2], 33 nM; in experiment [3], 18 nM; in the experiment with PPC-1, 13 nM; with MDA-MB-435 it was 16 nM; in the experiment on A-375, 9 nM. Besides, in the experiment on PC-3 [4], the IC50 was found to be 16 nM. Moreover, at Tubulin (Sus scrofa), the inhibition entry was “Active”. Further, the Activity entry with PC-3 [1] is “Dose-dependent effect”; with PC-3 [1] (record 2), “<=70%”.
Consider `COc1ccc(C(=O)c2nc(-c3ccc(OC)cc3)c[nH]2)cc1`, for which the IC50 in the experiment with DU-145 is 9840 nM; with LNCaP it was 6420 nM; in experiment [2], greater than 50000 nM; in experiment [3], greater than 50000 nM; in the experiment with PPC-1, 38200 nM; in the experiment with MDA-MB-435, greater than 50000 nM. In addition, the figures for the IC50 with A-375 and in the experiment with PC-3 [4] were greater than 50000 nM and 23400 nM, respectively.
In the case of `CC[C@]1(O)C[C@@H]2CN(CCc3c([nH]c4ccccc34)[C@@](C(=O)OC)(c3cc4c(cc3OC)N(C)[C@H]3[C@@](O)(C(=O)OC)[C@H](OC(C)=O)[C@]5(CC)C=CCN6CC[C@]43[C@@H]65)C2)C1`, the inhibition entry on Tubulin (Sus scrofa) is “Dose-dependent effect”. In addition, in the experiment filed under Bos taurus, the outcome was inactive.
Take `COc1cc(C(=O)c2nc(-c3ccccc3)cn2C(C)C)cc(OC)c1OC`: the 50% inhibitory concentration (IC50) in the experiment with DU-145 stood at 114 nM; with LNCaP, 62 nM; in experiment [2], 23 nM; in experiment [3], 44 nM; with PPC-1, 15 nM; in the experiment on MDA-MB-435 it was 18 nM. Besides, the IC50 with A-375 was 38 nM; with PC-3 [4], 53 nM.

The record behind these values is ChEMBL document CHEMBL2321845, “Discovery of 4-Aryl-2-benzoyl-imidazoles as tubulin polymerization inhibitor with potent antiproliferative properties” (J Med Chem, 2013).
